Measured values published in ChEMBL document CHEMBL1121447, “Pronounced pharmacological differences arising from minor structural changes in conformationally defined amphetamine analogues. Comparative evaluation of endo- and exo-2-amino- and endo- and exo-2-(methylamino)benzobicyclo[2.2.1]heptene and -benzobicylco[2.2.2]octene analogues. Conformationally …” (J Med Chem, 1980).

How the values were obtained:
Assay type in all cases: functional, organism-based
Rattus norvegicus [1] = organism: Rattus norvegicus; test: Effective concentration was measured for the release of accumulated [3H]dopamine from chopped striatum of rat
Procedure, shortened: (§1)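 Chopped rat cortex (NE) or corpus striatum (DA) from untreated rats loaded with 10^-6 M [3H]NE or [3H]dopamine, then washed. Exposed to drug (10^-7 to 10^-3 M) for 30 min, then centrifuged. Amines separated from deaminated metabolites on Dowex 50 Na+ and counted by scintillation with recovery correction. Release = % of total label found in medium. EC50 = half-maximal concentration; 3-4 experiments.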

Rattus norvegicus [2] = organism: Rattus norvegicus; test: Effective concentration was measured for the release of accumulated [3H]NE from chopped cortex of rat; procedure, shortened: as §1
Rattus norvegicus [3] = organism: Rattus norvegicus; test: Inhibitory concentration against uptake of [3H]NE into chopped cerebral cortical tissue from rat brain
Procedure, shortened: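 Chopped rat cerebral cortex preincubated 10 min at 37 °C in physiological salt solution (95% O2-5% CO2) with drug at 10^-8 to 10^-3 M. [3H]NE then added to 10^-7 M final. Uptake stopped by centrifugation. Tissue ethanol extract and medium counted by scintillation. Inhibition taken as % of control; 3-4 experiments.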

Structure (SMILES)	EC50 (Rattus norvegicus [1])	EC50 (Rattus norvegicus [2])	IC50 (Rattus norvegicus [3])	EC50 (Rattus norvegicus [1]; Rattus norvegicus)	EC50 (Rattus norvegicus [2]; Rattus norvegicus)	IC50 (Rattus norvegicus [3]; Rattus norvegicus, Brain)
NC1CC2CCC1c1ccccc12 (stereo in doubt; 1a)	192 µM	147 µM	0.8 µM			
C[C@@H](N)Cc1ccccc1 [LEVAMFETAMINE]				61 µM	1.7 µM	0.5 µM
N[C@H]1CC2C[C@@H]1c1ccccc12				794 µM	630 µM	100 µM
CNC1CC2CCC1c1ccccc12 (stereo in doubt; 2b)	> 1000 µM	> 1000 µM	48 µM			
CNC1CC2CCC1c1ccccc12 (stereo in doubt; 1b)	185 µM	178 µM	0.8 µM			
CNC1CC2CC1c1ccccc12 (stereo in doubt; 4b)	> 1000 µM	> 1000 µM	369 µM			
NC1CC2CCC1c1ccccc12 (stereo in doubt; 2a)	681 µM	1000 µM	39 µM			
C[C@H](N)Cc1ccccc1 [DEXTROAMPHETAMINE]				11 µM	0.8 µM	0.2 µM
CNC1CC2CC1c1ccccc12 (stereo in doubt; 3b)	271 µM	450 µM	1.8 µM			
N[C@@H]1CC2C[C@@H]1c1ccccc12				185 µM	16 µM	1.1 µM
